Published values gathered from unrelated publications.
Compare with care: the assays were run in different laboratories.
Target: Phosphatidylinositol 3-kinase catalytic subunit type 3 (PIK3C3, Homo sapiens, UniProt Q8NEB9)

| SMILES | read-out | technique | tested at | remaining binding [%] |
| --- | --- | --- | --- | --- |
| O=C(N[C@H]1CCCCC/C=C\C2C[C@@]2(C(=O)O)NC(=O)[C@@H]2C[C@@H](Oc3ccncc3)CN2C1=O)OC1CCCC1 (some centres unmarked) | cell-free assay | competition with immobilised ligand | 1 µM | 100 |
| Nc1ncc2c(n1)-c1c([nH]c3ccc(C#CC4CC4)cc13)CCCC2 | binding | competition with immobilised ligand | 1 µM | 93 |
| O=C(c1ccc(Nc2ncc(Cl)c(-c3cc4ccccc4s3)n2)cc1)N1CCC(N2CCCC2)CC1 | binding | competition with immobilised ligand | 1 µM | 53 |
| C[C@H]1CCN(c2nccc(-c3cnn4ncccc34)n2)C1 | binding |  | 1 µM | 86 |
| c1ccc(N2CCN(Cc3nc4ccccc4[nH]3)CC2)nc1 | cell-free assay | competition with immobilised ligand | 1 µM | 100 |
| CN(c1nccc(-c2cnn3ncccc23)n1)C1CC1 | binding |  | 1 µM | 100 |
| O=C(Nc1c[nH]nc1C(=O)NC1CCNCC1)c1cc(F)cc(F)c1 | binding | competition with immobilised ligand | 1 µM | 90 |
| c1cnn2ncc(-c3ccnc(N4CCC45COC5)n3)c2c1 | binding |  | 1 µM | 48 |
| COc1cnc(Nc2cccc(S(N)(=O)=O)c2)nc1N1CCN(c2ccccc2)CC1 | binding | competition with immobilised ligand | 1 µM | 76 |
| CN(CCCC(F)(F)F)c1nccc(-c2cnn3ncccc23)n1 | binding |  | 1 µM | 100 |
| O=C(NC[C@@H]1[C@H]2CN(C(=O)OCc3cc(C(F)(F)F)cc(C(F)(F)F)c3)C[C@@H]12)c1ccc2[nH]nnc2c1 | cell-free assay | competition with immobilised ligand | 1 µM | 72 |
| C=CC(=O)N1CCC(C(=O)NCC(=O)N2CCN(c3nc(-c4cnc(N)nc4C(F)F)nc(N4CCOCC4)n3)CC2)CC1 | binding | competition with immobilised ligand | 1 µM | 4.5 |
| O=C(NCCCN1CCOCC1)c1ccc(Nc2nccc(-c3cc4ccccc4s3)n2)cc1 | binding | competition with immobilised ligand | 1 µM | 0.6 |
| N[C@H]1CCN(c2nccc(-c3cnn4ncccc34)n2)C1 | binding |  | 1 µM | 77 |
| Nc1c(C(=O)NCc2ccc(C(=O)NCCCC3CCCCC3)cc2)cnn1-c1ccccc1 | cell-free assay | competition with immobilised ligand | 0.1 µM | 99 |
| CNC(=O)[C@@H]1CC[C@@H](n2c(-c3ccc4cnccc4c3)nc3ccc(C(=O)NCc4cccc(C(N)=O)c4)cc32)C1 | binding | competition with immobilised ligand | 1 µM | 7.2 |
| CN(C)CC#Cc1ccc(OCCCc2sc(N3CCc4cccc(C(=O)Nc5nc6ccccc6s5)c4C3)nc2C(=O)O)c(F)c1 | cell-free assay | competition with immobilised ligand | 1 µM | 100 |
| O=C(NCCCN1CCOCC1)c1ccc(Nc2ncc(Cl)c(-c3ccc(Cl)s3)n2)cc1 | binding | competition with immobilised ligand | 1 µM | 33 |
| O=C(O)[C@@H]1[C@@H](Cn2nnc3ccccc3c2=O)CC[C@H]1C(=O)c1ccc(OCCC2CCOCC2)cc1 | cell-free assay | competition with immobilised ligand | 1 µM | 96 |
| CN(C)c1nccc(-c2cnn3ncccc23)n1 | binding |  | 1 µM | 100 |
